T cruzi repl: blocks replication of Trypanosoma cruzi. T. cruzi beta-gal in NIH3T3, luminescence, 90 h. inhibition, % (no concentration beside the values). hit rate 1.4% among 300,000. AID 1885;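 active = mean inhibition across valid replicates above about 55%, limit read from the data; inconclusive = mean below that limit but half or more replicates reach it; inactive = mean below it, under half of replicates reach it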;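 also: signal also drops with host cell toxicity which is not excluded here; higher percent means less beta-gal luminescence so fewer parasites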
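assay system = mouse NIH/3T3 fibroblasts infected with β-gal-expressing T. cruzi Tulahuen C4 | input = 5,000 NIH/3T3 host cells per well | buffer or medium = DMEM plus 2% FBS | timing = 3 h host attachment, then at least 90 h co-culture | measured by = GalScreen luminescence, 60 min | evaluation = luminescence reflecting intracellular parasite burden, expressed as percent inhibition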
Calb FLC: affects C. albicans growth with fluconazole | C. albicans CaCi-2 + fluconazole, Alamar Blue growth, 48 h | growth inhibition, % (concentration not given with the values) | hit rate 0.57% among 300,000;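 active = growth inhibition above about 58% in most replicates, limit read from the data, passing the limit was not always enough; inconclusive = exactly half the replicates above a set limit; inactive = most replicates below a set limit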;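 also: all wells also contain fluconazole at 8 µg/ml as a sub-toxic cotreatment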
SKKanGAS inh: blocks kanamycin growth of S. pyogenes SKKanGAS strain; BacTiter-Glo, 6 h; inhibition, % at 7.5 µM; hit rate 1.3% among 300,000; AID 1662;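 active = mean replicate score, as percent of positive control median, at least 50; inconclusive = mean below 50 but one replicate at or above 50; inactive = mean and every replicate below 50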;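 also: strain carries kanamycin resistance gene driven by streptokinase promoter and grows in 40 µg/ml kanamycin; loss of luminescence reflects streptokinase promoter inhibition or plain growth inhibition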
CSC inhib: cancer stem cell inhibition; hit rate 1.1% among 300,000; cancer stem cell-like cells viability, luminescence; inhibition, % at 7.5 µM; in the data active = inhibition above about 75%; inconclusive = no clear call, values can overlap the other calls; tested in HMLE shEcad cells
Beta cell apopt: beta cell apoptosis inhibition | INS-1E cytokine-induced death, ATP luminescence, 48 h; percent of positive-control rescue, neutral wells zero | protection from apoptosis, % (no concentration beside the values) | hit rate 0.8% among 300,000 | AID 435005;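 active = Every replicate reaches about 75%, or at least half do and their mean reaches it too, limit read from the data; inconclusive = At least half of replicates reach the limit but their mean does not; inactive = Under half of replicates reach the limit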;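 also: higher means more ATP so stronger rescue from cytokine killing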
Mdm2 MdmX PPI: human Mdm2/MdmX binding inhibition | SaOS-2 split-luciferase Mdm2/MdmX complementation, luminescence | hit rate 3% among 330,000 | inhibition, % at 8 µM | O15151+Q00987;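 active = inhibition of at least 50% at 8 µM in the primary screen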
Target sequence (O15151 whole entry, looked up): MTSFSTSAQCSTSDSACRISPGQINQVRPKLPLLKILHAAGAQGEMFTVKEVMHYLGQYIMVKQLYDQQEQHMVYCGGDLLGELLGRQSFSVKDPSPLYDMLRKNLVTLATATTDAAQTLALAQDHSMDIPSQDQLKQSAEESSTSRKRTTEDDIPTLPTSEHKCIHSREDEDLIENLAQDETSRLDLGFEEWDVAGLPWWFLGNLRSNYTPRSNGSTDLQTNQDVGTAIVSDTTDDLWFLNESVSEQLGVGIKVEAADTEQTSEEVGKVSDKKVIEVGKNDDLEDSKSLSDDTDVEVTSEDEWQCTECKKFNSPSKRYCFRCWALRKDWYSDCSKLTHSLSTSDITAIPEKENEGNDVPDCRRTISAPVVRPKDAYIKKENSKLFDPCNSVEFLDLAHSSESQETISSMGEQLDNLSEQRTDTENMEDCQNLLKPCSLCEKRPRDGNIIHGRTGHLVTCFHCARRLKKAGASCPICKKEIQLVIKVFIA
Target sequence (Q00987 whole entry, looked up): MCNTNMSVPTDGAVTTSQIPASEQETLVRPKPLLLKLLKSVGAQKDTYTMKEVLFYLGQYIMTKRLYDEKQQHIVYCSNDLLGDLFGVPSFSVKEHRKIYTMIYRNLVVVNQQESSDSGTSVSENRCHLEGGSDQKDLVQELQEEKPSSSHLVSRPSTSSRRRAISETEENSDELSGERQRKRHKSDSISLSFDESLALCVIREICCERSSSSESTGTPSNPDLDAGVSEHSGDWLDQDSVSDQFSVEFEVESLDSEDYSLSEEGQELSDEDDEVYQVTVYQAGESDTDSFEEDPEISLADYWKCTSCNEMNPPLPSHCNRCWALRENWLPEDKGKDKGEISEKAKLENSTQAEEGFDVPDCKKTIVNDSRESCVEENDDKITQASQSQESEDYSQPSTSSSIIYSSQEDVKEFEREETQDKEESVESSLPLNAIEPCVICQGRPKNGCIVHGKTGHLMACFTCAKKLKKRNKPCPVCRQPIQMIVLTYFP
Hits are given with their value; – = inactive; ? = inconclusive; · = not tested or not shown. In the library only some 5.7% were active in any assay of this set; here they are far more common.

SMILES	T cruzi repl	Calb FLC	SKKanGAS inh	CSC inhib	Beta cell apopt	Mdm2 MdmX PPI
Cc1ccc(S(=O)(=O)NCC(C)n2nc(C)cc2C)cc1 (configuration not stated)	–	–	–	–	–	–
COc1ccc(/C=C2\SC(=S)N(CCC(=O)N(CCO)c3ccccc3)C2=O)cc1OC	–	–	–	–	–	–
N=c1c(C(=O)NCCN2CCOCC2)cc2c(=O)n3ccccc3nc2n1CCc1ccccc1	–	–	–	–	–	–
CCc1ccc(OCc2n[nH]c(=S)n2C(C)CCCC(C)C)cc1 (configuration not stated)	–	–	–	118	–	–
O=C(Nc1nnc(C2=COCCO2)o1)c1cccc(Br)c1	–	?	100	–	–	–
O=C(Cn1nc2ccccc2n1)N/N=C/c1cc([N+](=O)[O-])ccc1O	–	?	104	–	–	–
CC(C)(C)C(=O)N1N=C(c2ccc(NS(C)(=O)=O)cc2)CC1c1cccs1 (configuration not stated)	–	–	50	–	–	–
O=C(NNC1=Nc2cccc3cccc1c23)c1ccc(Br)cc1	62	–	114	–	–	·
CCn1c2ccccc2c2cc(/C=N/NC(=O)c3cc(O)cc(O)c3)ccc21	–	–	–	84	–	–
CCOC(=O)N1CCN(Cc2ccccc2Cl)CC1	·	·	·	–	–	–
O=C1CC(=O)Nc2cc(S(=O)(=O)Nc3ccc(F)cc3Cl)ccc2N1	–	–	–	·	–	–
COc1ccc(-c2sc3cc(OC)c(OC)cc3c2C#CC(C)(C)O)cc1	·	·	·	–	–	–
CCCC(C)NC(=O)Cc1ccccc1 (configuration not stated)	–	–	–	–	–	–
C#CCOCCOCCOCCNc1nc(N2CCN(C(=O)CCCCCCCCCCNC(=O)[C@H]([C@@H](C)CC)n3cc(CCCCCN)nn3)CC2)nc(N2CCN(C(=O)CCCCCCCCCCNC(=O)[C@H]([C@@H](C)CC)n3cc(CCCCN=C(N)N)nn3)CC2)n1	·	·	·	–	98	–
COc1ccc(Cn2nnc3c(=O)[nH]c(C4CCN(S(=O)(=O)c5ccc(C)cc5)CC4)nc32)cc1	–	–	–	–	–	–
O=C(CN1C2=NCCCN2c2ccccc21)c1ccc(Cl)cc1Cl	–	–	–	–	–	–
Cc1ccc(OCC(=O)N2CCN(c3nnc(-c4ccccc4)c4ccccc34)CC2)cc1	70	–	–	–	–	–
COc1ccc(C/C(N)=N/OC(=O)c2cccc([N+](=O)[O-])c2)cc1	–	–	–	–	–	–
Clc1ccc(OCCN2CCN(c3ncnc4sccc34)CC2)cc1	–	100	·	–	106	–
COC(=O)c1cc(C(=O)Nc2ccc(S(=O)(=O)NC(C)(C)C)cc2)cc([N+](=O)[O-])c1	56	–	–	–	–	–
Cc1ccc(CNC(=O)c2ccccc2NC(=O)CN2CC(C)OC(C)C2)cc1 (configuration not stated)	–	–	–	–	–	–
CCCCn1c(NCc2ccccc2NS(=O)(=O)c2ccc(C)cc2)nc2ccccc21	57	–	–	–	–	–
CC1(C)CCC[C@]2(C)[C@H]3Cc4cc(O)ccc4O[C@]3(C)CC[C@@H]12	·	·	·	130	–	–
Cc1ccc(C(=O)NCCOc2ccc(Cl)cc2)cc1	–	–	–	–	–	–
CCC(CO)Oc1cc(NCc2ccc(C(C)(C)C)cc2)c2ncn(C(C)C)c2c1 (configuration not stated)	·	·	·	·	137	–
SMILES	T cruzi repl	Calb FLC	SKKanGAS inh	CSC inhib	Beta cell apopt	Mdm2 MdmX PPI
COc1ccc(N(C(=O)c2ccn[nH]2)C(C(=O)NC2CCCC2)c2ccc(F)cc2)cc1 (configuration not stated)	–	–	–	–	–	–
Clc1ccc(/C(Cc2nc3ccccc3[nH]2)=N\Nc2ccccc2)cc1	–	–	90	–	–	–
CC(C)CC(=O)NC(=S)N(Cc1ccccc1)Cc1ccccc1	–	–	54	–	–	–
O=C(Cc1cccs1)N[C@@H]1c2ccccc2CC[C@@H]1OCc1ccccc1	·	·	·	·	·	–
Cc1cc(C)c2nc(NC(=O)c3cccc(S(=O)(=O)N4CCc5ccccc54)c3)sc2c1	–	–	–	·	–	–
O=C(NCc1ccccn1)c1ccco1	–	–	–	–	–	–
O=c1cc(-c2ccc(O)c(-c3c(O)cc(O)c4c(=O)cc(-c5ccc(O)cc5)oc34)c2)oc2cc(O)cc(O)c12	–	–	62	–	–	–
Cc1nccc(-c2ccc(-n3cnc4ccccc43)cc2)n1	–	–	–	–	–	–

Screening data (PubChem BioAssay)
